Test results taken from ChEMBL document CHEMBL3085676, “Self-assembly to function: design, synthesis, and broad spectrum antimicrobial properties of short hybrid E-vinylogous lipopeptides” (J Med Chem, 2013).
≈ marks a conversion by molar mass, not a printed value. Calls of active or inactive are those of the source. The rule behind the calls is not given here. Where a SMILES comes first, the peptide text is derived from it. The star is where a group is joined. Octanoyl = CCCCCCCC(=O)*

Experiments:
[1] = Hemolytic activity in human RBC after 1 hr; type: ADME, cell-based; settings: erythrocyte
How it was run: (§1)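 Fresh EDTA-collected human RBCs washed four times in Tris-buffered saline (10 mM Tris, 150 mM NaCl, pH 7.2) and used at 4% v/v, mixed 1:1 with two-fold serially diluted peptide (top 100 µg/ml before mixing). Incubated at 37 °C for 1 h and centrifuged; supernatant hemoglobin read at 540 nm. Buffer and 1% Triton-X served as negative and positive controls. Percent hemolysis = (A−A_N)/(A_P−A_N)×100. Run in duplicate.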

[2] = test system: Candida albicans; assay: Antifungal activity against Candida albicans NCIM 3471 assessed as disruption of cell membrane by atomic force microscopic analysis; type: functional, organism-based
How it was run: (§2)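 E. coli grown in MHB and C. albicans in potato dextrose broth were pelleted and resuspended in deionized water. Cells incubated with 50 µM peptide at 37 °C for 1 h, dried 30 min at 25 °C on poly-L-lysine glass, and imaged by AFM in intermittent contact mode. Peptide-free cells served as control.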

[3] = test system: Escherichia coli; assay: Antibacterial activity against Escherichia coli K-12 NCIM 2563 assessed as disruption of cell membrane at 50 uM after 1 hr by atomic force microscopic analysis; type: functional, organism-based; how it was run: as §2
[4] = test system: Saccharomyces cerevisiae; assay: Antifungal activity against Saccharomyces cerevisiae NCIM 3454 after 48 to 72 hrs; type: functional
How it was run: (§3)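 Peptide in water was serially diluted two-fold in potato dextrose broth and mixed 1:1 with yeast suspension at 2×10³ CFU/ml. Incubated at 25 °C for 48-72 h, with growth read as absorbance at 620 nm against a peptide-free culture. MIC was the lowest concentration giving complete growth inhibition. Run in triplicate.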

[5] = test system: Cryptococcus neoformans; assay: Antifungal activity against Cryptococcus neoformans NCIM 3542 after 48 to 72 hrs; type: functional; how it was run: as §3
[6] = test system: Nakaseomyces glabratus; assay: Antifungal activity against Candida glabrata NCIM 3237 after 48 to 72 hrs; type: functional; how it was run: as §3
[7] = test system: Candida albicans; assay: Antifungal activity against Candida albicans NCIM 3471 after 48 to 72 hrs; type: functional; how it was run: as §3
[8] = test system: Salmonella typhimurium; assay: Antibacterial activity against Salmonella typhimurium NCIM 2501 after 18 to 20 hrs by broth dilution assay; type: functional, Salmonella enterica subsp. enterica serovar Typhimurium; settings: Salmonella enterica
How it was run: (§4)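 Two-fold serial dilutions in Mueller-Hinton broth, run in triplicate. Overnight 37 °C cultures diluted to 10⁶ CFU/mL and added 1:1 to the peptide, then incubated at 37 °C for 18-20 h. Growth was read as absorbance at 492 nm against no-peptide controls. MIC taken as the lowest concentration giving complete inhibition or killing. Reproducible across three independent triplicates.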

[9] = test system: Staphylococcus aureus; assay: Antibacterial activity against Staphylococcus aureus NCIM 5021 after 18 to 20 hrs by broth dilution assay; type: functional; how it was run: as §4
[10] = test system: Pseudomonas aeruginosa; assay: Antibacterial activity against Pseudomonas aeruginosa NCIM 5029 after 18 to 20 hrs by broth dilution assay; type: functional; how it was run: as §4
[11] = test system: Klebsiella pneumoniae; assay: Antibacterial activity against Klebsiella pneumoniae NCIM 2957 after 18 to 20 hrs by broth dilution assay; type: functional; how it was run: as §4
[12] = test system: Escherichia coli; assay: Antibacterial activity against Escherichia coli K-12 NCIM 2563 after 18 to 20 hrs by broth dilution assay; type: functional; how it was run: as §4
[13] = test system: Escherichia coli; assay: Antibacterial activity against Escherichia coli NCIM 2065 after 18 to 20 hrs by broth dilution assay; type: functional; how it was run: as §4
[14] = Hemolytic activity in human RBC at 100 ug/ml after 1 hr; type: ADME, cell-based; settings: erythrocyte; how it was run: as §1
[15] = test system: Escherichia coli; assay: Antibacterial activity against Escherichia coli expressing pUC19 plasmid assessed as disruption of cytoplasmic membrane at 20 ug/mL after 1 hr by beta-galactosidase leakage assay; type: functional, organism-based
How it was run: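 E. coli TOP10 transformed with pUC19 (lacZ) grown in LB with 100 µg/ml ampicillin at 37 °C to A660 0.6, then washed three times. Peptide stock (200 µg/ml) added 1:10 to cells and incubated at 37 °C for 1 h. After centrifugation, supernatant was mixed with 4-methylumbelliferyl substrate and fluorescence followed for 1 h. Initial velocities used; water blank; triplicates.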

[16] = test system: Escherichia coli; assay: Antibacterial activity against Escherichia coli K-12 NCIM 2563 at 50 uM after 60 mins by FITC uptake assay; type: functional, organism-based
How it was run: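 E. coli grown in MHB to OD 0.6, washed, and suspended at 2×10⁷ cfu/ml in 10 mM sodium phosphate pH 7.4. Cells incubated with 50 µM peptide at 37 °C for 60 min, then immobilized on poly-L-lysine slides for 50 min at 30 °C. FITC (10 µg/ml) added, slides washed, and cells examined by fluorescence microscopy. Solvent-treated control.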

| SMILES | HD10 [1] [µg/mL] | Activity [2] | Activity [3] | MIC [4] [µg/mL] | MIC [5] [µg/mL] | MIC [6] [µg/mL] | MIC [7] [µg/mL] | MIC [8] [µg/mL] | MIC [9] [µg/mL] | MIC [10] [µg/mL] | MIC [11] [µg/mL] | MIC [12] [µg/mL] | MIC [13] [µg/mL] | Activity [14] | Activity [15] | Activity [16] |
| --- | --- | --- | --- | --- | --- | --- | --- | --- | --- | --- | --- | --- | --- | --- | --- | --- |
| CCCCCCCC(=O)N[C@@H](C)/C=C/C(=O)N[C@@H](CCCCN)C(=O)N[C@@H](C)/C=C/C(=O)N[C@@H](CCCCN)C(N)=O | 58 | Active | Active | > 100 | > 100 | 50 (≈ 84.2 µM) | > 100 | > 100 | > 100 | > 100 | > 100 | > 100 | > 100 |  |  |  |
| CCCCCCCC(=O)N[C@@H](C)/C=C/C(=O)N[C@@H](CCCNC(=N)N)C(=O)N[C@@H](C)/C=C/C(=O)N[C@@H](CCCNC(=N)N)C(N)=O | 52 | Active | Active | > 100 | > 100 | > 100 | > 100 | > 100 | > 100 | > 100 | > 100 | > 100 | > 100 |  |  |  |
| CC(=O)N[C@H](/C=C/C(=O)N[C@@H](CCCCN)C(=O)N[C@H](/C=C/C(=O)N[C@@H](CCCCN)C(N)=O)Cc1ccccc1)Cc1ccccc1 |  | Active | Active | > 100 | > 100 | > 100 | > 100 | > 100 | > 100 | > 100 | > 100 | > 100 | > 100 | Non-toxic |  |  |
| CCCCCCCCCCCC(=O)N[C@@H](C)/C=C/C(=O)N[C@@H](CCCCN)C(=O)N[C@@H](C)/C=C/C(=O)N[C@@H](CCCCN)C(N)=O | 48 | Active | Active | 3.12 (≈ 4.8 µM) | 6.25 (≈ 9.62 µM) | 6.25 (≈ 9.62 µM) | 3.12 (≈ 4.8 µM) | 6.25 (≈ 9.62 µM) | 6.25 (≈ 9.62 µM) | 6.25 (≈ 9.62 µM) | 3.12 (≈ 4.8 µM) | 6.25 (≈ 9.62 µM) | 6.25 (≈ 9.62 µM) |  | inactive |  |
| CCCCCCCC(=O)N[C@H](/C=C/C(=O)N[C@@H](CCCCN)C(=O)N[C@H](/C=C/C(=O)N[C@@H](CCCCN)C(N)=O)Cc1ccccc1)Cc1ccccc1 | 16 | Active | Active | 3.12 (≈ 4.18 µM) | 3.12 (≈ 4.18 µM) | 3.12 (≈ 4.18 µM) | 3.12 (≈ 4.18 µM) | 3.12 (≈ 4.18 µM) | 3.12 (≈ 4.18 µM) | 3.12 (≈ 4.18 µM) | 3.12 (≈ 4.18 µM) | 1.56 (≈ 2.09 µM) | 1.56 (≈ 2.09 µM) |  | Active | Active |
| CCCCCCCC(=O)N[C@H](/C=C/C(=O)N[C@@H](CCCCN)C(=O)N[C@H](/C=C/C(=O)N[C@@H](CCCCN)C(N)=O)Cc1ccc(O)cc1)Cc1ccc(O)cc1 | 54 | Active | Active | 12.5 (≈ 16.1 µM) | 25 (≈ 32.1 µM) | 25 (≈ 32.1 µM) | 12.5 (≈ 16.1 µM) | 50 (≈ 64.3 µM) | 50 (≈ 64.3 µM) | 50 (≈ 64.3 µM) | 50 (≈ 64.3 µM) | 25 (≈ 32.1 µM) | 25 (≈ 32.1 µM) |  |  |  |
| CCCCCCCCCCCC(=O)N[C@@H](C)/C=C/C(=O)N[C@@H](CCCNC(=N)N)C(=O)N[C@@H](C)/C=C/C(=O)N[C@@H](CCCNC(=N)N)C(N)=O | 22 | Active | Active | 3.12 (≈ 4.42 µM) | 12.5 (≈ 17.7 µM) | 6.25 (≈ 8.85 µM) | 3.12 (≈ 4.42 µM) | 3.12 (≈ 4.42 µM) | 6.25 (≈ 8.85 µM) | 3.12 (≈ 4.42 µM) | 6.25 (≈ 8.85 µM) | 12.5 (≈ 17.7 µM) | 12.5 (≈ 17.7 µM) |  |  |  |
| CCCCCCCC(=O)N[C@H](/C=C/C(=O)N[C@@H](CCCCN)C(=O)N[C@H](/C=C/C(=O)N[C@@H](CCCCN)C(N)=O)C(C)C)CC(C)C |  | Active | Active | 50 (≈ 75.3 µM) | 6.25 (≈ 9.41 µM) | 50 (≈ 75.3 µM) | 25 (≈ 37.7 µM) | 50 (≈ 75.3 µM) | 50 (≈ 75.3 µM) | 50 (≈ 75.3 µM) | 25 (≈ 37.7 µM) |  | 12.5 (≈ 18.8 µM) |  |  |  |
| CCCCCCCCCCCC(=O)N[C@H](/C=C/C(=O)N[C@@H](CCCCN)C(=O)N[C@H](/C=C/C(=O)N[C@@H](CCCCN)C(N)=O)Cc1ccccc1)Cc1ccccc1 | < 1.56 | Active | Active | 6.25 (≈ 7.79 µM) | 6.25 (≈ 7.79 µM) | 6.25 (≈ 7.79 µM) | 3.12 (≈ 3.89 µM) | 25 (≈ 31.2 µM) | 25 (≈ 31.2 µM) | 25 (≈ 31.2 µM) | 25 (≈ 31.2 µM) | 25 (≈ 31.2 µM) | 25 (≈ 31.2 µM) |  |  |  |
| CCCCCCCCCCCC(=O)N[C@H](/C=C/C(=O)N[C@@H](CCCCN)C(=O)N[C@H](/C=C/C(=O)N[C@@H](CCCCN)C(N)=O)Cc1ccc(O)cc1)Cc1ccc(O)cc1 | 2.5 | Active | Active | 3.12 (≈ 3.74 µM) | 6.25 (≈ 7.49 µM) | 3.12 (≈ 3.74 µM) | 1.56 (≈ 1.87 µM) | 3.12 (≈ 3.74 µM) | 3.12 (≈ 3.74 µM) | 3.12 (≈ 3.74 µM) | 3.12 (≈ 3.74 µM) | 6.25 (≈ 7.49 µM) | 6.25 (≈ 7.49 µM) |  | Active | Active |
| CCCCCCCC(=O)N[C@@H](CC(C)C)C(=O)N[C@@H](CCCCN)C(=O)N[C@H](C(=O)N[C@@H](CCCCN)C(N)=O)C(C)C (Octanoyl-LKVK-NH2) |  | Active | Active | > 100 | > 100 | > 100 | > 100 | > 100 | > 100 | > 100 | > 100 | > 100 | > 100 | Non-toxic |  |  |
